Bioassay records as filed in PubChem.
Sampled rows, rich in hits. Any-hit rate of the full collection: about 1.8%.
LEDGF integ inh: blocks HIV-1 LEDGF/p75-dependent DNA integration; actives 0.64% (n = 370,000); inhibition, % at 3.7 µM; TR-FRET IN-LEDGF/p75 DNA integration, Eu/Cy5;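 active = inhibition above the screen-wide mean plus 3 SD, cut at about 13% in these data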;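 note: signal is the Cy5 over europium emission ratio at 671 and 618 nm; 0% = plate median of compound wells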
MBD2 inh: blocks human MBD2 binding to methylated DNA; actives 0.31% (n = 370,000); TR-FRET, MBD2 binding to methylated oligonucleotide; inhibition, % at 4.4 µM; Q9UBB5; in the data active = inhibition above about 13%
NSD2 inh: NSD2 (human) methyltransferase inhibition | O96028 | NSD2 peptide methylation, AlphaScreen, 120 min | inhibition, % at 12.5 µM | actives 0.54% (n = 310,000); in the data active = inhibition above about 50%
Target sequence (O96028 whole entry, looked up): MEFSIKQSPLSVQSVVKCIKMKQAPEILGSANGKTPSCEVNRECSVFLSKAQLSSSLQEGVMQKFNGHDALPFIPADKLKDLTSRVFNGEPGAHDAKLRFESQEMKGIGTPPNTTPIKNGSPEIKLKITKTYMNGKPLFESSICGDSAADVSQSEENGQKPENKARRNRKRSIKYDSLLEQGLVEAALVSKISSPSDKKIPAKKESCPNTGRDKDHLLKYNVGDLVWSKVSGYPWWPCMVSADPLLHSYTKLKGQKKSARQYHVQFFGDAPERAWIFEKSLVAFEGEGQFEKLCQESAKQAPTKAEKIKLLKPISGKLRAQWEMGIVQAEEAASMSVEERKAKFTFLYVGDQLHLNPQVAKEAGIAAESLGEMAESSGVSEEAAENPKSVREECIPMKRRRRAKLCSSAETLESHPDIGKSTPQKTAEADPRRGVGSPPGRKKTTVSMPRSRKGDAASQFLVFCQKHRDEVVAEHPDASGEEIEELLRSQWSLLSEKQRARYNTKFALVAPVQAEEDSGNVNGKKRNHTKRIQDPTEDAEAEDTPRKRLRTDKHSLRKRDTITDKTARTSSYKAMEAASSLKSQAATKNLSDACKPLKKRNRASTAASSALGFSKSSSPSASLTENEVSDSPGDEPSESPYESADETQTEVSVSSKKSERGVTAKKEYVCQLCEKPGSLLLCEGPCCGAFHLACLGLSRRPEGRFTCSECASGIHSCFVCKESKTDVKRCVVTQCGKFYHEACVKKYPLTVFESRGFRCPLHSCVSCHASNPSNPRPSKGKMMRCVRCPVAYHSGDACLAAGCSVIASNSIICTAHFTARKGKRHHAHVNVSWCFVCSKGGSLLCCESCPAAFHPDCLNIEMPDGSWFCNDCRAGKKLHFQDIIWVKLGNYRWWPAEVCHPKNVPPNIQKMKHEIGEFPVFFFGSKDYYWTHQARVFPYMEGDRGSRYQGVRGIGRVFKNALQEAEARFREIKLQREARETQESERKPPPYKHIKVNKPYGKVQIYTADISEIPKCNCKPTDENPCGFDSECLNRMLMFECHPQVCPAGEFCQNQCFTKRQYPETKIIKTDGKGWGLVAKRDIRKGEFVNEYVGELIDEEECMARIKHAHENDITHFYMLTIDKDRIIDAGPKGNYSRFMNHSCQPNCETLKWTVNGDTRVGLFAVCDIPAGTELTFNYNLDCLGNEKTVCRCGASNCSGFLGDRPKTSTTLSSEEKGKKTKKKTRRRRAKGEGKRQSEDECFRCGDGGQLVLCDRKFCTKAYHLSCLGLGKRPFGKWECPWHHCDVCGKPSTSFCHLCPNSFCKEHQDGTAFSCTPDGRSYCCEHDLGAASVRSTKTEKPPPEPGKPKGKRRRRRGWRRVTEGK
TDP2 inh: TDP2 (human) inhibition, absorbance primary screen | recombinant TDP2, T5PNP hydrolysis, p-nitrophenol absorbance 415 nm | O95551 | AID 720702 | actives 0.34% (n = 370,000) | inhibition, % at 12.8 µM;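 active = inhibition above the mean of all tested compounds plus 3 SD, set per campaign, cut at about 25% in these data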;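 note: 0% = DMSO with enzyme and 100% = buffer with substrate but no TDP2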
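Assay system: recombinant human TDP2 / Reagent: T5PNP substrate at 5 mM, a TopII-DNA adduct mimic / Measured by: epi absorbance from released p-nitrophenol / Evaluation: % inhibition relative to enzyme-containing and enzyme-free wells / Control set: enzyme-free and DMSO wells / Replicates: each compound tested once, singlicate / Schedule: enzyme reaction with compound for 2 h at 37 °C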
UHRF1 binding: blocks human UHRF1 binding to methylated DNA; UHRF1 binding to methylated oligo, TR-FRET; inhibition, % at 4.4 µM; actives 0.75% (n = 370,000);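 note: UHRF1 SRA domain binding a hemimethylated CpG hairpin DNA probe; 0% = median of test compound wells and 100% = reference inhibitor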
CASP6 VEID inh: caspase-6 (human) enzyme inhibition | purified caspase-6, Z-VEID-R110 cleavage fluorescence | inhibition, % at 12.5 µM | actives 0.53% (n = 350,000);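 active = mean inhibition across replicates at least about 35%, with every replicate also reaching that limit, limit read from the data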;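 note: 0% = median of neutral control wells and 100% = no fluorescence left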
UHRF1 ctr MBD2: UHRF1 methyl-oligo binding inhibition as MBD2 counter-screen; actives 25% (n = 1,000); shares compounds with MBD2 inh; inhibition, % at 4.4 µM; UHRF1 binding to methylated oligonucleotide, TR-FRET;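 note: UHRF1 SRA domain binding a labeled hemimethylated CpG hairpin DNA; 0% = vehicle only and 100% = reference inhibitor with vehicle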
MBD2 DBD conf: confirmation of human MBD2-DBD methylated oligonucleotide binding inhibitors. shares compounds with MBD2 inh. TR-FRET MBD2-DBD binding to methylated oligonucleotide. inhibition, % at 4.4 µM. actives 26% (n = 1,000). AID 720531; in the data active = inhibition above about 14%
* hit, by the source's call; . = not tested or not shown. Cut-off read from the data, not from the text of the source, unless noted: active = inhibition above about 21%; inactive = the rest.

SMILES	LEDGF integ inh	MBD2 inh	NSD2 inh	TDP2 inh	UHRF1 binding	CASP6 VEID inh	UHRF1 ctr MBD2	MBD2 DBD conf
Cc1ccc(Cc2c(-c3ccccc3)nc3cc(C)ccn23)cc1	-4	17*	.	-17	27*	-2	13	6
C[C@H](CO)N1C[C@H](C)[C@H](CN(C)S(=O)(=O)c2cn(C)cn2)Oc2ccc(NC(=O)Nc3ccc4c(c3)OCO4)cc2C1=O	.	.	.	.	.	-2	.	.
C[C@@H]1CN([C@@H](C)CO)C(=O)c2cc(C#Cc3cccc(F)c3)cnc2O[C@@H]1CN(C)C(=O)C1CCC1	.	.	.	.	.	4	.	.
C[C@H](CO)N1C[C@H](C)[C@H](CN(C)S(C)(=O)=O)Oc2ccc(NC(=O)CCCN(C)C)cc2CC1=O	.	.	.	.	.	-2	.	.
O=C(O)CSc1nnc(NC(=O)c2ccc3c(c2)OCO3)s1	-3	5	0	-10	2	.	.	.
CCOC(=O)C1=C(C)N(C)C(=S)NC1c1cccc(Cl)c1Cl (stereo not drawn)	-3	-3	-3	0	1	1	.	.
CCCOC(=O)C1=C(C)N(C)C(=O)NC1c1cc2c(cc1[N+](=O)[O-])OCO2 (stereo not drawn)	3	10	12	10	8	18	.	.
CC(=O)Nc1cc(-c2cccc(C(=O)N(C)C)c2)cn2c(-c3ccc(C(C)=O)cc3)cnc12	-2	14*	2	5	-3	8	8	5
O=C(C[C@@H]1CC[C@@H](NS(=O)(=O)c2ccc(F)cc2)[C@H](CO)O1)NC1CCC1	.	.	.	.	.	-2	.	.
CCC1CCc2c([nH]c3ccccc3c2=O)O1 (stereo not drawn)	5	13*	-2	3	22*	.	6	0
O=C(CSCCc1ccccn1)Nc1ccccn1	1	3	2	6	1	.	.	.
CCN(CC)CCC(=O)Nc1cccc2c1C(=O)c1ccccc1C2=O	4	27*	35	-4	-29	2	4	38*
CCCN1[C@H](C(=O)NCCCN2CCOCC2)[C@@H](CO)[C@@H]2Cn3c(ccc(-c4ccccc4)c3=O)[C@@H]21	.	.	.	.	.	2	.	.
COc1cccc2c1C(=O)c1c(O)c3c(c(O)c1C2=O)C[C@](O)(C(C)=O)C[C@H]3O[C@@H]1C[C@@H](N)[C@@H](O)[C@@H](C)O1	2	112*	.	-4	93*	-56	101*	111*
CSc1ccc(CN(C)CC(=O)NC(C)c2ccccc2)cc1 (stereo not drawn)	0	19*	2	1	-6	1	9	5
O=C(CCSc1nc(-c2ccco2)cc(C(F)(F)F)n1)NCc1ccccn1	1	24*	-2	0	1	.	9	1
COc1ccc(-c2nn(C)c3sc(C(=O)NCCN(C)C)cc23)cc1OC	-6	18*	2	-7	28*	-6	29*	25*
COc1ccc(C)cc1NC(=O)c1cccc(C(=O)Nc2cc(C)ccc2OC)c1	-5	74*	-2	7	-1	-7	0	0
O=C(NCCN1CCN(C(=O)c2ccc(F)cc2)CC1)c1ccc(F)cc1	0	14*	-1	2	0	0	11	3
CCC(=O)c1ccc(OCC(=O)OC(C)C(=O)NCc2ccc3c(c2)OCO3)cc1 (stereo not drawn)	2	79*	0	-6	-1	0	9	2
CCCC(=O)N1CC2(C1)CN(C(=O)CC)[C@@H](CO)c1c2c2ccc(OC)cc2n1C	.	.	.	.	.	0	.	.
O=S(=O)(NCC(c1cccnc1)N1CCOCC1)c1ccccc1 (stereo not drawn)	0	2	.	8	13	3	.	.
O=C(/C=C/c1cccs1)N1CCC2(CC1)Oc1ccc(Cl)cc1C(=O)C21CC(c2cccnc2)=NO1 (stereo not drawn)	11	16*	.	-4	-2	3	6	2
O=C(Cn1nc(-c2ccccc2Cl)ccc1=O)Nc1ccccc1-c1ccccc1	2	43*	3	-22	-1	1	8	2
COc1ccc(N2CCN(C(=O)CNC(=O)Cn3cnc4sc(C)c(C)c4c3=O)CC2)cc1	1	86*	39	17	0	2	2	4
SMILES	LEDGF integ inh	MBD2 inh	NSD2 inh	TDP2 inh	UHRF1 binding	CASP6 VEID inh	UHRF1 ctr MBD2	MBD2 DBD conf
O=C(C[C@H]1CC[C@H](NS(=O)(=O)c2ccccc2)[C@H](CO)O1)N1CCc2ccccc2C1	.	.	.	.	.	0	.	.
CN(C)C(=O)c1cccc(-c2ccc3c(c2)[C@@H]2[C@@H](CCN2S(=O)(=O)c2ccccc2)[C@@H](CO)N3)c1	.	.	.	.	.	-3	.	.
COc1ccccc1N1CCN(C(=O)CNC(=O)Cn2cnc3sc(C)c(C)c3c2=O)CC1	1	1	2	-6	5	-1	.	.
C=CCN1[C@H](C#N)[C@@H](c2ccc(C#Cc3ccccc3OC)cc2)[C@H]1CO	1	14*	.	16	17	.	9	8
C[C@H]1CN([C@@H](C)CO)C(=O)c2cc(NC(=O)C3CC3)ccc2O[C@@H]1CN(C)S(=O)(=O)c1ccc(F)cc1	.	.	.	.	.	0	.	.
CSc1nsc(SCC(=O)Nc2ccc(C(N)=O)cc2)n1	-3	23*	-2	-5	0	-2	6	2
CN1c2ccc(C#Cc3cccnc3)cc2[C@H]2[C@H](CCN2C(=O)C2CCCCC2)[C@H]1CO	.	.	.	.	.	3	.	.
COc1ccc(NC(=O)Nc2ccccc2F)c(C)c1	-2	5	-2	0	0	0	.	.
COc1ccccc1C#Cc1ccc([C@@H]2[C@H]3CN(C(=O)C4CCCC4)CCCCN3[C@H]2CO)cc1	.	.	.	.	.	0	.	.
COc1ccc(N=Cc2ccc[nH]2)cc1	-7	22*	4	-3	0	.	7	2
CCCc1nc2ccc(Cl)cn2c1Cc1ccccc1	-1	18*	.	-1	23*	6	10	5
CCCCCC(=O)N1CCCC1	-4	3	-1	4	1	2	.	.
CCCCc1cc(=O)oc2c(CN3CCCC3)c(O)ccc12	-5	-4	0	-10	1	.	.	.
COCCn1c(C)cc(C(=O)COC(=O)c2cc3c(s2)CCC3)c1C	6	16*	0	-4	20	.	23*	19*
C[C@@H]1CCCCO[C@H](CN(C)Cc2ccc3c(c2)OCO3)[C@@H](C)CN([C@@H](C)CO)C(=O)c2cc(NC(=O)c3ccccc3)ccc2O1	.	.	.	.	.	1	.	.
C[C@@H]1CN([C@H](C)CO)C(=O)Cc2cc(NC(=O)NC3CCCCC3)ccc2O[C@H]1CN(C)Cc1ccc2c(c1)OCO2	.	.	.	.	.	-1	.	.
